Assay results taken from ChEMBL document CHEMBL4229530, “5-Adamantan thiadiazole-based thiazolidinones as antimicrobial agents. Design, synthesis, molecular docking and evaluation” (2018).
Converted amounts (≈) assume the structure as drawn.

Columns and labels:
Staphylococcus aureus [1] = assay: Antibacterial activity against Staphylococcus aureus ATCC 6538 after 24 hrs by INT dye based microdilution assay; type: functional; conditions: ATCC 6538, 24 h
Outline: (§1)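 Broth microdilution in tryptic soy broth: overnight bacterial culture adjusted to 1×10^5 CFU/mL, 1.0×10^4 CFU per well; compounds dissolved in 5% DMSO, tested at 0.001-1.0 mg/ml; 24 h at 37°C. Streptomycin and ampicillin as positive controls, 5% DMSO as negative control; duplicate, repeated three times.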

Bacillus cereus = assay: Antibacterial activity against Bacillus cereus after 24 hrs by INT dye based microdilution assay; type: functional; outline: as §1
Listeria monocytogenes [2] = assay: Antibacterial activity against Listeria monocytogenes NCTC 7973 after 24 hrs by INT dye based microdilution assay; type: functional; conditions: NCTC 7973, 24 h; outline: as §1
Micrococcus flavus = assay: Antibacterial activity against Micrococcus flavus ATCC 10240 after 24 hrs by INT dye based microdilution assay; type: functional; conditions: ATCC 10240, 24 h; outline: as §1
Salmonella typhimurium = assay: Antibacterial activity against Salmonella typhimurium ATCC 13311 after 24 hrs by INT dye based microdilution assay; type: functional, Salmonella enterica subsp. enterica serovar Typhimurium; conditions: Salmonella enterica, ATCC 13311, 24 h; outline: as §1
Enterobacter cloacae = assay: Antibacterial activity against Enterobacter cloacae after 24 hrs by INT dye based microdilution assay; type: functional; outline: as §1
Pseudomonas aeruginosa [3] = assay: Antibacterial activity against Pseudomonas aeruginosa ATCC 27853 after 24 hrs by INT dye based microdilution assay; type: functional; conditions: ATCC 27853, 24 h; outline: as §1
Escherichia coli [4] = assay: Antibacterial activity against Escherichia coli ATCC 35210 after 24 hrs by INT dye based microdilution assay; type: functional; conditions: ATCC 35210, 24 h; outline: as §1
Listeria monocytogenes [5] = assay: Potency index, ratio of ampicillin MIC to compound MIC for antibacterial activity against Listeria monocytogenes NCTC 7973; type: functional
Listeria monocytogenes [6] = assay: Potency index, ratio of streptomycin MIC to compound MIC for antibacterial activity against Listeria monocytogenes NCTC 7973; type: functional
Aspergillus fumigatus = assay: Antifungal activity against Aspergillus fumigatus isolate 1022 after 72 hrs by serial dilution assay; type: functional; conditions: isolate 1022, 72 h
Outline: (§2)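 Modified microdilution: fungal spores washed off malt agar with sterile 0.85% saline plus 0.1% Tween 80, adjusted to about 1.0×10^5 per 100 µL well. Compounds in 5% DMSO (0.001-1.0 mg/ml) in malt broth; 72 h at 28°C on rotary shaker (160 rpm). MIC is lowest concentration without visible growth under binocular microscope. Bifonazole and ketoconazole controls (1-3500 µg/mL); three independent experiments in duplicate.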

Aspergillus versicolor = assay: Antifungal activity against Aspergillus versicolor ATCC 11730 after 72 hrs by serial dilution assay; type: functional; conditions: ATCC 11730, 72 h; outline: as §2
Aspergillus ochraceus = assay: Antifungal activity against Aspergillus ochraceus ATCC 12066 after 72 hrs by serial dilution assay; type: functional; conditions: ATCC 12066, 72 h; outline: as §2
Aspergillus niger = assay: Antifungal activity against Aspergillus niger ATCC 6275 after 72 hrs by serial dilution assay; type: functional; conditions: ATCC 6275, 72 h; outline: as §2
Trichoderma viride = assay: Antifungal activity against Trichoderma viride IAM 5061 after 72 hrs by serial dilution assay; type: functional; conditions: IAM 5061, 72 h; outline: as §2
Talaromyces funiculosus = assay: Antifungal activity against Penicillium funiculosum ATCC 36839 after 72 hrs by serial dilution assay; type: functional; conditions: ATCC 36839, 72 h; outline: as §2
Penicillium ochrochloron = assay: Antifungal activity against Penicillium ochrochloron ATCC 9112 after 72 hrs by serial dilution assay; type: functional; conditions: ATCC 9112, 72 h; outline: as §2
Penicillium verrucosum = assay: Antifungal activity against Penicillium cyclopium var verucosum after 72 hrs by serial dilution assay; type: functional; outline: as §2
Staphylococcus aureus [7] = assay: Antibacterial activity against methicillin-resistant Staphylococcus aureus after 24 hrs by INT dye based microdilution assay; type: functional
Outline: (§3)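 Broth microdilution in tryptic soy broth. Overnight culture adjusted to 1×10^5 CFU/mL, giving 1.0×10^4 CFU per well. Compounds dissolved in 5% DMSO and tested at 0.001-1.0 mg/ml. Plates incubated 24 h at 37°C. INT (0.2 mg/mL) then added, with 30 min at 37°C. Duplicate, repeated three times.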

Pseudomonas aeruginosa [8] = assay: Antibacterial activity against drug-resistant Pseudomonas aeruginosa after 24 hrs by INT dye based microdilution assay; type: functional; outline: as §3
Escherichia coli [9] = assay: Antibacterial activity against drug-resistant Escherichia coli after 24 hrs by INT dye based microdilution assay; type: functional; outline: as §3
Candida albicans = assay: Antifungal activity against Candida albicans after 72 hrs by serial dilution assay; type: functional; outline: as §2

Compound | MIC (Staphylococcus aureus [1]) [µM] | MIC (Bacillus cereus) [µM] | MIC (Listeria monocytogenes [2]) [µM] | MIC (Micrococcus flavus) [µM] | MIC (Salmonella typhimurium) [µM] | MIC (Enterobacter cloacae) [µM] | MIC (Pseudomonas aeruginosa [3]) [µM] | MIC (Escherichia coli [4]) [µM] | MIC (Aspergillus fumigatus) [µM] | MIC (Aspergillus versicolor) [µM] | MIC (Aspergillus ochraceus) [µM] | MIC (Aspergillus niger) [µM] | MIC (Trichoderma viride) [µM] | MIC (Talaromyces funiculosus) [µM] | MIC (Penicillium ochrochloron) [µM] | MIC (Candida albicans) [µM] | MIC (Penicillium verrucosum) [µM] | other results
O=C1N/C(=N\c2nnc(C34CC5CC(CC(C5)C3)C4)s2)S/C1=C/c1cccc([N+](=O)[O-])c1 | 0.0418 (≈ 0.0195 µg/mL) | 21.4 (≈ 10 µg/mL) | 17 (≈ 7.95 µg/mL) | 41.8 (≈ 19.5 µg/mL) | 21.4 (≈ 10 µg/mL) | 41.8 (≈ 19.5 µg/mL) | 21.4 (≈ 10 µg/mL) | 0.0418 (≈ 0.0195 µg/mL) | 107 (≈ 50 µg/mL) | 107 (≈ 50 µg/mL) | 107 (≈ 50 µg/mL) | 214 (≈ 100 µg/mL) | 53.5 (≈ 25 µg/mL) | 107 (≈ 50 µg/mL) | 214 (≈ 100 µg/mL) | – | 0.107 (≈ 0.05 µg/mL) | Ratio (Listeria monocytogenes [5]): 29; Ratio (Listeria monocytogenes [6]): 20; MIC (Staphylococcus aureus [7]): 0.107 µM (≈ 0.05 µg/mL); MIC (Pseudomonas aeruginosa [8]): 53.5 µM (≈ 25 µg/mL); MIC (Escherichia coli [9]): 0.0535 µM (≈ 0.025 µg/mL)
COc1cc(/C=C2/S/C(=N/c3nnc(C45CC6CC(CC(C6)C4)C5)s3)NC2=O)ccc1O | 0.032 (≈ 0.015 µg/mL) | 32 (≈ 15 µg/mL) | 134 (≈ 62.8 µg/mL) | 134 (≈ 62.8 µg/mL) | 32 (≈ 15 µg/mL) | 32 (≈ 15 µg/mL) | 32 (≈ 15 µg/mL) | 0.134 (≈ 0.0628 µg/mL) | 133 (≈ 62.3 µg/mL) | 33 (≈ 15.5 µg/mL) | 17 (≈ 7.97 µg/mL) | 66 (≈ 30.9 µg/mL) | 17 (≈ 7.97 µg/mL) | 66 (≈ 30.9 µg/mL) | 66 (≈ 30.9 µg/mL) | 133 (≈ 62.3 µg/mL) | – | –
c1ccc(-c2ccc(C(c3ccccc3)n3ccnc3)cc2)cc1 (centres undefined) [BIFONAZOLE] | – | – | – | – | – | – | – | – | 480 (≈ 149 µg/mL) | 480 (≈ 149 µg/mL) | 480 (≈ 149 µg/mL) | 480 (≈ 149 µg/mL) | 640 (≈ 199 µg/mL) | 640 (≈ 199 µg/mL) | 480 (≈ 149 µg/mL) | 322 (≈ 99.9 µg/mL) | 0.322 (≈ 0.0999 µg/mL) | –
CC(=O)N1CCN(c2ccc(OCC3COC(Cn4ccnc4)(c4ccc(Cl)cc4Cl)O3)cc2)CC1 (centres undefined) [KETOCONAZOLE] | – | – | – | – | – | – | – | – | 380 (≈ 202 µg/mL) | 2850 (≈ 1510 µg/mL) | 380 (≈ 202 µg/mL) | 380 (≈ 202 µg/mL) | 4750 (≈ 2520 µg/mL) | 380 (≈ 202 µg/mL) | 3800 (≈ 2020 µg/mL) | 376 (≈ 200 µg/mL) | 0.376 (≈ 0.2 µg/mL) | –

Continued, in another order:

MIC (Staphylococcus aureus [1]) [µM] | MIC (Bacillus cereus) [µM] | MIC (Listeria monocytogenes [2]) [µM] | MIC (Micrococcus flavus) [µM] | MIC (Salmonella typhimurium) [µM] | MIC (Enterobacter cloacae) [µM] | MIC (Pseudomonas aeruginosa [3]) [µM] | MIC (Escherichia coli [4]) [µM] | MIC (Aspergillus fumigatus) [µM] | MIC (Aspergillus versicolor) [µM] | MIC (Aspergillus ochraceus) [µM] | MIC (Aspergillus niger) [µM] | MIC (Trichoderma viride) [µM] | MIC (Talaromyces funiculosus) [µM] | MIC (Penicillium ochrochloron) [µM] | MIC (Candida albicans) [µM] | Compound | MIC (Penicillium verrucosum) [µM] | other results
0.088 (≈ 0.0402 µg/mL) | 66 (≈ 30.2 µg/mL) | 137 (≈ 62.6 µg/mL) | 66 (≈ 30.2 µg/mL) | 66 (≈ 30.2 µg/mL) | 137 (≈ 62.6 µg/mL) | 66 (≈ 30.2 µg/mL) | 0.066 (≈ 0.0302 µg/mL) | 137 (≈ 62.6 µg/mL) | 68 (≈ 31.1 µg/mL) | 68 (≈ 31.1 µg/mL) | 137 (≈ 62.6 µg/mL) | 68 (≈ 31.1 µg/mL) | 137 (≈ 62.6 µg/mL) | 68 (≈ 31.1 µg/mL) | 274 (≈ 125 µg/mL) | O=C1N/C(=N\c2nnc(C34CC5CC(CC(C5)C3)C4)s2)S/C1=C/c1cccc(Cl)c1 | – | –
0.06 (≈ 0.0301 µg/mL) | 14 (≈ 7.02 µg/mL) | 250 (≈ 125 µg/mL) | 250 (≈ 125 µg/mL) | 14 (≈ 7.02 µg/mL) | 60 (≈ 30.1 µg/mL) | 60 (≈ 30.1 µg/mL) | 0.08 (≈ 0.0401 µg/mL) | 125 (≈ 62.7 µg/mL) | 62.5 (≈ 31.3 µg/mL) | 15.6 (≈ 7.82 µg/mL) | 62.5 (≈ 31.3 µg/mL) | 31.2 (≈ 15.6 µg/mL) | 125 (≈ 62.7 µg/mL) | 62.5 (≈ 31.3 µg/mL) | 200 (≈ 100 µg/mL) | O=C1N/C(=N\c2nnc(C34CC5CC(CC(C5)C3)C4)s2)S/C1=C/c1ccc(Br)cc1 | – | –
0.137 (≈ 0.0626 µg/mL) | 137 (≈ 62.6 µg/mL) | 274 (≈ 125 µg/mL) | 328 (≈ 150 µg/mL) | 33 (≈ 15.1 µg/mL) | 137 (≈ 62.6 µg/mL) | 33 (≈ 15.1 µg/mL) | 0.274 (≈ 0.125 µg/mL) | 137 (≈ 62.6 µg/mL) | 68 (≈ 31.1 µg/mL) | 68 (≈ 31.1 µg/mL) | 137 (≈ 62.6 µg/mL) | 68 (≈ 31.1 µg/mL) | 137 (≈ 62.6 µg/mL) | 137 (≈ 62.6 µg/mL) | 274 (≈ 125 µg/mL) | O=C1N/C(=N\c2nnc(C34CC5CC(CC(C5)C3)C4)s2)S/C1=C/c1ccc(Cl)cc1 | – | –
0.068 (≈ 0.0298 µg/mL) | 34 (≈ 14.9 µg/mL) | 284 (≈ 125 µg/mL) | 142 (≈ 62.3 µg/mL) | 34 (≈ 14.9 µg/mL) | 34 (≈ 14.9 µg/mL) | 34 (≈ 14.9 µg/mL) | 0.091 (≈ 0.0399 µg/mL) | 142 (≈ 62.3 µg/mL) | 71 (≈ 31.1 µg/mL) | 71 (≈ 31.1 µg/mL) | 142 (≈ 62.3 µg/mL) | 71 (≈ 31.1 µg/mL) | 71 (≈ 31.1 µg/mL) | 142 (≈ 62.3 µg/mL) | 284 (≈ 125 µg/mL) | O=C1N/C(=N\c2nnc(C34CC5CC(CC(C5)C3)C4)s2)S/C1=C/c1ccc(O)cc1 | – | –
